# Assay outcomes as filed in PubChem BioAssay.
# FAS TE block: blocks the thioesterase domain of human fatty acid synthase | P49327 | recombinant FAS-TE, OMFH fluorogenic substrate, fluorescence endpoint | inhibition, % at 15 µM | 360,000 tested, 0.67% active | AID 602261;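 active means compounds whose normalised, plate-corrected inhibition of enzyme fluorescence in the single-dose primary screen is 50% or more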
# STEP inh: blocks human striatal-enriched tyrosine phosphatase. recombinant STEP, OMFP fluorogenic substrate, fluorescence. AID 588621. P54829. inhibition, % at 20 µM. 360,000 tested, 0.25% active;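 active means inhibition at 20 µM, scaled per plate between control wells, above about 37%, limit read from the data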
#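 System: isolated STEP enzyme; schedule: 20 min enzyme reaction at room temperature, protected from light; medium: Bis-Tris buffer pH 6.0, 2.5 mM DTT, 0.005% Tween 20; signal: fluorescence, 480/540 nm; dosing: single compound dose of 20 µM, 1% DMSO final; also added: OMFP substrate, 25 µM final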
# LMPTP inh: blocks human LMPTP phosphatase. inhibition, % at 20 µM. recombinant LMPTP-A, OMFP fluorogenic substrate, fluorescence intensity. 360,000 tested, 0.22% active. P24666;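 active means compounds that cut the enzyme signal by at least half of the control window in the single-dose screen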
# Target sequence (P24666 whole entry, looked up): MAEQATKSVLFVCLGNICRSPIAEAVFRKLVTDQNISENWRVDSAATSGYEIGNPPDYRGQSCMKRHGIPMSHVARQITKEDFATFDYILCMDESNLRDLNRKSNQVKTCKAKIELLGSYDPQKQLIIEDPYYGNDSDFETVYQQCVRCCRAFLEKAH
#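 Test system: LMPTP-A, protein tyrosine phosphatase of low molecular weight; Input: 0.625 nM enzyme; Incubation: 50 min dark incubation at room temperature; Signal: endpoint fluorescence intensity from OMFP dephosphorylation; Read-out basis: % inhibition versus control wells.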
# SUMO1-SIM PPI: alters human SUMO1 binding to SIM partners; P63165; SUMO1 binding to a labelled peptide, TR-FRET, 1 h; inhibition, % at 20 µM; 360,000 tested, 0.33% active; in the data active means inhibition above about 37%
# Target sequence (P63165 whole entry, looked up): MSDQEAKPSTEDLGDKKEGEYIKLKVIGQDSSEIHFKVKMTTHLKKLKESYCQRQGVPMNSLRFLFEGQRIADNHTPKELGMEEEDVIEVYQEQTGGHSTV
# Scp-1 inhibitor: blocks human Scp-1 phosphatase activity; Q9GZU7; 340,000 tested, 0.88% active; Recombinant Scp1, phosphopeptide, malachite green phosphate absorbance; inhibition, % at 20 µM;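 active means inhibition above about 50% at 20 µM, limit read from the data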
# Target sequence (Q9GZU7 76-261 limits assumed): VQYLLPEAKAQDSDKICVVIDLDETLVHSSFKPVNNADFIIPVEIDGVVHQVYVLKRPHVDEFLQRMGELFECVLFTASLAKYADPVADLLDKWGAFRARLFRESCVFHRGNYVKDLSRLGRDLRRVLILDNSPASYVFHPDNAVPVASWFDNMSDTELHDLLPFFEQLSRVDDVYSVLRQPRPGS
#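 System: truncated SCP-1 phosphatase (76-261aa); medium: Tris acetate buffer pH 5.5 with MgCl2 and Tween-20; incubation: 45 min room-temperature reaction, 5 min colour, 30 min stabiliser; compound: single 20 µM dose, 1% DMSO; reagent: Phosphorylated 17-residue peptide substrate; read-out: % inhibition at 20 µM; technique: colorimetric free-phosphate detection, absorbance 630 nm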
# Scp1 confirm: confirmation of human Scp-1 phosphatase inhibitors. shares compounds with Scp-1 inhibitor. recombinant SCP-1 catalytic domain, phosphate release, malachite green absorbance. inhibition, % at 20 µM. 2,500 tested, 61% active. AID 540281
# Scp-1 MG ctr: colorimetric interference in Scp-1 counter-screen; shares compounds with Scp-1 inhibitor; Colorimetric interference counterscreen, malachite green absorbance 630 nm; apparent inhibition (interference), % at 20 µM; 2,500 tested, under 10 active;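 further: compounds added after enzyme reaction finished so only phosphate colour detection is probed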
# Scp1 DSF: binds human Scp-1, shifting its melting temperature; shares compounds with Scp-1 inhibitor; thermal shift relative to vanadate control, % at 40 µM; 1,500 tested, 25% active; Recombinant SCP1, Sypro Orange thermal shift Tm;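 active means substances whose mean melting-temperature shift, as a percentage of the reference inhibitor's shift, reaches about 5.3%, limit read from the data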
# A number is an active result; . = inactive; / = not tested or not shown. Hits are enriched below; roughly 1.9% of the tested compounds scored in any of these assays.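 How the source made its calls, unless noted: active means inhibition of at least 30% at 20 µM; inactive means the rest.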
SMILES,FAS TE block,STEP inh,LMPTP inh,SUMO1-SIM PPI,Scp-1 inhibitor,Scp1 confirm,Scp-1 MG ctr,Scp1 DSF
Cc1nc(NC(=O)C(C)(C)C)sc1C(=O)Cn1cc(-c2ccc(C(C)(C)C)cc2)nn1,.,/,.,.,/,/,/,/
CC1=CC(C)(C)[N+](C)(C)c2ccccc21,.,.,.,.,72,.,.,/
CSc1ccc(S(=O)(=O)N2CCC(C(=O)NCC3CCCO3)CC2)cc1 (configuration not stated),.,.,.,.,.,/,/,/
O=C1[C@H]2[C@@H](c3ccc(C(F)(F)F)cc3)N[C@]3(CCCN(Cc4ccccc4)C3=O)[C@H]2C(=O)N1Cc1ccccc1,.,.,.,.,/,/,/,/
O=C(CN(C1CCCCC1)S(=O)(=O)c1ccc(Cl)cc1)N1CCOCC1,.,.,.,.,.,/,/,/
Cc1cccc(NC(=S)N2CCC(NC(=O)c3cccc(F)c3)CC2)c1,.,.,.,.,.,/,/,/
COc1cc(/C=C2/C(=O)NN(c3ccc(C)c(Cl)c3)C2=O)cc([N+](=O)[O-])c1O,.,86,.,.,61,74,.,569
Cc1cc2ncn(-c3ncnc4sc5c(c34)CCC(C)C5)c2cc1C (configuration not stated),.,.,.,.,.,/,/,/
O=C(COC(=O)Cn1[nH]c(=O)c2ccccc2c1=O)NNC(=O)c1ccccc1,.,.,.,.,.,/,/,/
COc1ccc2c(C)c(Cl)c(=O)oc2c1,.,.,.,.,.,/,/,/
Cc1cccn2c(=O)c3cc(C#N)c(=NC(=O)c4ccccc4)n(Cc4ccco4)c3nc12,.,.,.,.,87,.,.,/
COc1cc(-c2nnc(COC(=O)c3ccc(C)o3)o2)cc(OC)c1OC,.,.,.,.,59,47,.,.
CC(=O)N1CCOc2ccc(S(=O)(=O)NC[C@H]3O[C@@H](n4ccc(=O)[nH]c4=O)[C@H](O)[C@@H]3O)cc21,.,.,.,.,.,.,.,/
COC(=O)[C@@]1(C(C)C)N=C(c2cc(OC)c(OC)c(OC)c2)[C@]2(O1)C(=O)N(C)c1ccc(Cl)cc12,.,/,.,.,/,/,/,/
CC(C)Oc1ccc(CNS(=O)(=O)c2csc(C(N)=O)c2)cc1,.,.,.,.,.,.,.,/
Clc1ccc(OCc2nn3c(-c4ccco4)nnc3s2)c(Cl)c1,.,.,.,.,81,70,.,.
CCOC(=O)Cc1csc(SCC(=O)N2CCN(c3ccccc3)CC2)n1,.,.,.,.,.,/,/,/
COc1ccc(S(=O)(=O)NCCN2CCNC2=O)cc1OC,.,.,.,.,.,.,.,/
CCOC(=O)Cn1c(=NC(=O)c2sc3ccccc3c2Cl)sc2cc(S(N)(=O)=O)ccc21,.,.,58,.,67,75,.,7.9
CN(C)C(=O)c1cccc(-c2cnc3c(NC=O)cc(-c4ccccc4F)cn23)c1,.,.,.,.,/,/,/,/
COc1ccccc1OCCn1c(SCC(=O)O)nc2ccccc21,.,.,.,.,62,50,.,.
COCCN(C(=O)COC(=O)/C=C/c1ccc(C(F)(F)F)cc1)c1c(N)n(Cc2ccccc2)c(=O)[nH]c1=O,.,.,.,.,58,.,.,/
CCc1ccc(OCC(=O)NNC(=O)c2ccc(NC(=O)C3CC3)cc2)cc1,.,.,.,.,52,78,.,.
Cc1ccc(C)c(NC(=O)CSc2sc3c(O)cc(=O)[nH]c3c2C#N)c1,.,.,.,.,60,67,.,11
COc1cc(OC)c(NC(=O)c2sc3ncn(CC(=O)N4CCOCC4)c(=O)c3c2C)cc1Cl,.,.,.,.,.,/,/,/
O=C1NC2c3c(Cl)sc(Cl)c3C(=O)C2O1 (configuration not stated),.,.,.,.,79,71,.,18
Cc1cccn2c(=O)c3cc(C#N)c(=NC(=O)c4ccco4)n(Cc4ccco4)c3nc12,.,.,.,.,76,36,.,10.0
O=C(Oc1ccc2ccc(=O)oc2c1)c1ccccc1,.,.,.,.,.,/,/,/
